# Screening results deposited in PubChem BioAssay by several laboratories.
# Shown are actives, neighbours in structure and some others; about 2.7% of the full set was active somewhere.
# PLK1 kinase inh: blocks human PLK1 kinase activity; actives 0.53% (n = 97,000); P53350; recombinant PLK1 kinase, TR-FRET peptide phosphorylation; inhibition, % at 10 µM;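 active means inhibition of 50% or more in the single-concentration screen; inactive means inhibition below 50%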;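 further: 0% = DMSO max control and 100% = H-89 dihydrochloride min control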
# hDAT+cocaine: human DAT dopamine uptake with cocaine, either direction; LLC-PK1 hDAT cells, [14C]-dopamine uptake with cocaine IC80; actives deviate in either direction; B-score at 10 µM; actives 1.3% (n = 110,000); AID 449768;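 active means Z score or B-score, a plate-position-corrected score, falls beyond the plate's 99.7% confidence bounds, in either direction; inactive means both scores lie inside the 99.7% bounds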;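 further: scored against the spread of the other compound wells on the same plate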
# HIV Rev-RRE inh: disrupts HIV-1 Rev binding to RRE RNA; Rev peptide-RRE RNA binding, FRET; actives 0.79% (n = 97,000); inhibition, % at 8 µM; P05866; AID 704;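 active means inhibition above the screen-wide mean plus 3 SD, cut at about 35% in these data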;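 further: 0% = median DMSO wells and 100% = median Neomycin B control wells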
# Target sequence (P05866 whole entry, looked up): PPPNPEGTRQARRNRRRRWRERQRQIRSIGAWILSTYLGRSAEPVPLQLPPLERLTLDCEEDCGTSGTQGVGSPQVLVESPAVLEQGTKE
#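 System: Cy5-labelled duplex RRE RNA binding fluorescein-labelled HIV Rev peptide; Signal: fluorescein-to-Cy5 FRET, 480 nm excitation; Also added: labelled Rev peptide; Compound: one concentration, 8 µM nominal; Buffer or medium: HEPES pH 7.5 salt buffer with EDTA; Read-out: % inhibition of FRET ratio versus controls; Schedule: 5 min preincubation and 15 min binding, 25 °C.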
# PTPN22 inh 2: LYP (human) phosphatase inhibition; recombinant LYP catalytic domain, DiFMUP fluorescence; inhibition, % at 2 µM; actives 0.21% (n = 96,000); AID 640;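 active means inhibition at 2 µM at or above a set limit, the screen mean plus 3 SD, cut at about 24% in these data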;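 further: 0% = DMSO with enzyme and 100% = enzyme fully blocked by orthovanadate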
# Plk1 PBD FP: blocks phosphopeptide binding to human Plk1 polo box domain; P53350; Plk1 PBD phosphopeptide binding, fluorescence polarization; inhibition, %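 (tested at about 20 µM)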; actives 0.13% (n = 97,000); AID 693; in the data active means inhibition above about 34%, passing the limit was not always enough
# PTPN22 act: activators of human LYP (PTPN22) phosphatase; recombinant LYP, DiFMUP fluorescence; 0 = plate median, 100 = signal doubled; AID 697; activation, % at 2 µM; actives 0.11% (n = 96,000);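 active means activation at 2 µM above a set limit, the mean plus 5 SD, cut at about 37% in these data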
# Starred values were filed as active, the others as inactive; / = no result given; [ ] = dose if it differs, or a comment.
SMILES,PLK1 kinase inh,hDAT+cocaine,HIV Rev-RRE inh,PTPN22 inh 2,Plk1 PBD FP,PTPN22 act
CC1(C)CC[C@]2(C)CC[C@]3(C)C4C[C@@H]5OO[C@@]6(O5)C(CCCC6(C)C)[C@]4(C)CC[C@@]3(C)C2C1 (some centres undefined),/,0.67,/,/,/,/
CCN(CC)c1ccc(/C=C2/C(=O)NC(=O)N(CC3CCCO3)C2=O)cc1 (centres undefined),-6,0.92,89*[fluorescence artefact?],10,-17,-6
CC/C(=C\C=C\[C@@H]1C=C[C@@H]2CCC[C@H]2[C@@H]1C(=O)c1ccc[nH]1)[C@@H]1O[C@@H]([C@@H](C)C(=O)O)CC[C@@H]1C,-8,-4*,0,25*,-2,-26
O=C(COc1ccccc1)N1CCN(Cc2c[nH]c3ccccc23)CC1,/,0.031,/,/,/,/
Cc1cccc(N=Cc2c(O)n(-c3ccccc3C)c(=O)[nH]c2=O)c1,3,0.92,14,-2,-26,3
COCCNC(=O)c1c(N)n(Cc2ccco2)c2nc3ccccc3nc12,-16,2,36*,2,-34,2
O=P(C(=Nc1ccc(Cl)cc1)N1CCOCC1)(N1CCOCC1)N1CCOCC1,-11,-0.56,3,-8,-5,2
CC(C)(C)OC(=O)c1c(N)n(Cc2ccco2)c2nc3ccccc3nc12,-13,0.45,33,-9,-8,9
CN1C(=O)C(=Cc2ccc(N3CCCCCC3)o2)C(=O)N(C)C1=S,-11,0.034,124*[fluorescence artefact?],9,-190,-6
CNCC(=O)c1ccccc1,/,-0.92,/,/,/,/
C=CCn1c(O)c(C=Nc2ccc(N(CC)CC)cc2)c(=O)[nH]c1=O,-1,-1.2,56*,-25,-2,27
C=CCn1c(O)c(C=NCCN(C)C)c(=O)[nH]c1=O,-4,0.17,38*,4,2,-5
S=C(NC1CCCCC1)N1CCC(c2cnc[nH]2)CC1,/,0.41,/,/,/,/
CC(C)(C)P(=O)(c1ccncc1)N1CCCC1 (centres undefined),-10,6.2*,1,-4,-4,2
Cc1ccccc1C(O)(Cc1ccccc1)C1CN2CCC1CC2 (centres undefined),-9,0.21,-1,0,5,2
COc1ccc2nc(/N=C/c3c(O)n(-c4cccc(Cl)c4)c(=O)[nH]c3=O)sc2c1,-19,-1.6,36*,-2,8,5
O=c1[nH]c(CN2CC=C(c3ccccc3)CC2)nc2cc(C(F)(F)F)ccc12,48,0.3,45*,-3,15,2
COc1ccc(OCC(=O)N2CCN(Cc3c[nH]c4ccccc34)CC2)cc1,3,4.3*,4,6,-6,-7
CC(C)(O)[C@@H]1[C@H]2OC(=O)[C@@H]1[C@]1(O)C[C@H]3O[C@]34C(=O)O[C@H]2[C@]14C (tested in a mixture with another compound),/,-0.27,/,/,/,/
CNCC1(c2ccccc2)CCCC1,2,-7.4*,-2,-2,-8,4
CC(C)C/C(=N/O)c1c[nH]c2ccccc12,-8,4.2*,2,-22,-17,21
CC(C(=O)c1c[nH]c2ccccc12)N1CCSCC1 (centres undefined),-2,0.24,10,-2,-16,-1
O=c1cc(C(F)(F)F)c2cc3c4c(c2o1)CCCN4CCC3,-26,0.78,132*[fluorescence artefact?],-2,-157,2
C=C(C)[C@@]12OC3(c4ccccc4)O[C@@H]1C1[C@@H]4O[C@]4(CO)[C@@H](O)[C@]4(O)C(=O)C(C)=C[C@H]4[C@@]1(O3)[C@H](C)[C@H]2OC(=O)/C=C/C=C/c1ccccc1 (some centres undefined),/,-6.3*,/,/,/,/
CCN(CC)c1ccc(N=Cc2c(O)n(CCC3=CCCCC3)c(=O)[nH]c2=O)cc1,-17,0.6,42*,8,-1,-10
SMILES,PLK1 kinase inh,hDAT+cocaine,HIV Rev-RRE inh,PTPN22 inh 2,Plk1 PBD FP,PTPN22 act
CCN1C(=O)NC(=O)/C(=C\c2ccc(N3CCOCC3)cc2OC)C1=O,1,/,12,-7,-8,10
CCN(CC)c1ccc(N=Cc2c(O)n(-c3ccc(OC)cc3)c(=O)[nH]c2=O)cc1,-9,-2,72*,-2,-9,2
COC(=O)C1=C(c2ccccc2)C[C@@H]2CC[C@H]1N2C(=O)N1CCC(O)CC1,/,-0.32,/,/,/,/
C=CCNC(=O)c1c(N)n(Cc2ccco2)c2nc3ccccc3nc12,-4,-0.16,50*,7,14,-4
COC(=O)C1=C(c2cccc(OC)c2OC)C[C@@H]2CC[C@H]1N2C(=O)NCCS(C)=O (some centres undefined),/,-1.5,/,/,/,/
C1=C(c2c[nH]c3ccccc23)CCNC1,14,-0.55,99*[fluorescence artefact?],-17,-57,17
CCN(CC)C1=NC(=[N+](CC)CC)c2ccccc21,-1,-3*,1,-4,6,8
Cc1cc2c(C(F)(F)F)cc(=O)oc2c2c1NCCC2,-12,-0.59,130*[fluorescence artefact?],-4,0,2
CN(C)c1ccc(N=Cc2c(O)n(CCC3=CCCCC3)c(=O)[nH]c2=O)cc1,-6,-1,10,7,6,-9
CS(=O)(=O)c1ccc(C2=C(c3ccccc3)C(=O)OC2)cc1,/,-0.099,/,/,/,/
O=C(N/N=C1/CN2CCC1CC2)c1cc2ccccc2cc1O,-12,-8.2*,11,0,-3,0
Oc1cccc2nc3ccccc3nc12,/,-0.42,/,/,/,/
Nc1c(C(=O)NCCN2CCOCC2)c2nc3ccccc3nc2n1Cc1ccco1,4,1.5,45*,-2,4,1
CCOC(=O)c1c(N)n(CCN2CCCCC2)c2nc3ccccc3nc12,-7,1.2,38*,-5,12,3
CN1CC[C@@H](c2ccc(F)cc2)[C@H](COc2ccc3c(c2)OCO3)C1,/,-0.6,/,/,/,/
CCCCn1c(N)c(C(=O)NCCN2CCOCC2)c2nc3ccccc3nc21,-9,2.1,3,-7,5,7
CCN(CC)c1ccc(N=Cc2c(O)n(-c3ccc(Cl)cc3)c(=O)[nH]c2=O)cc1,-10,1.3,31,-1,-4,3
Cc1cc(C=C2C(=O)N(C)C(=S)N(C)C2=O)c(C)n1C1CCCC1,-6,-0.41,19,6,-24,-5
Cc1ccccc1-n1c(O)c(C=Nc2ccc(N(C)C)cc2)c(=O)[nH]c1=O,-11,0.34,41*,7,11,-9
CC(=O)O[C@@H]1/C=C/[C@](C)(O)C[C@@H](C)C/C=C/[C@H]2[C@@H]3O[C@]3(C)[C@@H](C)[C@H]3[C@H](Cc4ccccc4)NC(=O)[C@@]312,/,-0.22,/,/,/,/
O=c1[nH]c(=O)n(-c2cccc(Cl)c2)c(O)c1/C=N/c1ccccn1,-4,-0.21,14,-5,-27,4
CCCCC(C)C(OC(=O)CC(CC(=O)O)C(=O)O)C(CC(C)CC(O)CCCCC(O)CC(O)C(C)N)OC(=O)CC(CC(=O)O)C(=O)O (centres undefined),/,0.031,/,/,/,/
